Measurements as given in ChEMBL document CHEMBL1817615, “Dimerization of piceatannol by Momordica charantia peroxidase and α-glucosidase inhibitory activity of the biotransformation products” (Bioorg Med Chem, 2011).

Assay: Inhibition of yeast alpha-glucosidase using p-nitrophenyl a-D-glucopyranoside as substrate by spectrophotometry
Design: species or system Saccharomyces cerevisiae
Summary of the method: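 Yeast enzyme at 1 U/mL with 0.01 M p-nitrophenyl α-D-glucopyranoside substrate, in 0.067 M KH₂PO₄–Na₂HPO₄ buffer, pH 6.8. Reaction run at 37 °C for 10 min and inhibition read spectrophotometrically. Method adapted with slight modification from a published procedure.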

Row | SMILES | IC50 [µM]
1 | CC(=O)Oc1cc([C@@H]2c3c(O)cc(O)cc3[C@H]3[C@H](c4ccc(O)c(OC(C)=O)c4)c4c(O)cc(O)cc4[C@@H]23)ccc1O | 131
2 | CC(=O)Oc1cc([C@H]2Oc3ccc(/C=C/c4cc(O)cc(O)c4)cc3O[C@@H]2c2cc(O)cc(O)c2)ccc1O (racemic) | 69.3
3 | Oc1cc(O)cc(/C=C/c2cc(O)c3c(c2)[C@H](c2cc(O)cc(O)c2)[C@@H](c2ccc(O)c(O)c2)O3)c1 (racemic) | 1.13
4 | COc1cc([C@@H]2c3c(O)cc(O)cc3[C@H]3[C@H](c4ccc(O)c(O)c4)c4c(O)cc(O)cc4[C@@H]23)ccc1O (racemic) | 109
5 | COc1cc([C@H]2Oc3c(O)cc(/C=C/c4cc(O)cc(O)c4)cc3[C@@H]2c2cc(O)cc(O)c2)ccc1O (relative stereo) | 3.04
6 | Oc1cc(O)c2c(c1)[C@H]1[C@H](c3ccc(O)c(O)c3)c3c(O)cc(O)cc3[C@H]1[C@@H]2c1ccc(O)c(O)c1 [CARAROSINOL D] | 79.1
7 | OC[C@H]1NC[C@H](O)[C@@H](O)[C@@H]1O [DUVOGLUSTAT] | 20.6
8 | COc1cc(/C=C2/c3cc(O)cc(O)c3[C@H](c3ccc(O)c(OC)c3)[C@H]2c2cc(O)cc(O)c2)ccc1O [GNETULIN] | 70.2
9 | Oc1cc(O)cc(/C=C/c2ccc3c(c2)O[C@H](c2cc(O)cc(O)c2)[C@@H](c2ccc(O)c(O)c2)O3)c1 [MAACKIN] | 23.2
10 | Oc1cc(O)cc(/C=C/c2ccc(O)c(O)c2)c1 [PICEATANNOL] | 34.3
